Here are results for 37 variants from the RNAGym collection of RNA variant scans (doi:10.1126/science.aae0568).

To fix the notation:
B1: tRNA (parent)
chain: GUUCCGUUGGCGUAAUGGUAACGCGUCUCCCUCCUAAGGAGAAGACUGCGGGUUCGAGUCCCGUACGGAACG

Fewer inactive variants are shown than the library holds. Some results are limits rather than exact numbers.

This series covers variants of B1. The series can be described thus: yeast fitness relative to wild type (ratio to wild type); higher = fitter; tRNA-Arg(CCU), competitive growth, 37 C, YPD. In outline: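 Gene amplicons from the start population and from each of six end populations were read by 100-nucleotide paired-end sequencing. Those end populations came from pooled Saccharomyces cerevisiae strains carrying tRNA-Arg(CCU) gene variants at the native locus, competed in YPD at 37°C for 24 hours. Fitness relative to wild type was worked out from changes in genotype frequencies. Genotypes needed ≥ 100 starting reads, and estimates < 0.5 were set to 0.5.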
For the variant GUUCCGUUGGCGUAACGGUAACGCGUCUCCCUCCUCUGGAGAAGACUGCGGGUUCGAGUCCCGUACGGAACG, the yeast fitness was at most 0.5.
With GUUCCGUUGGCGUAAAGGUAACGCGUCACCCUCCUAAGGAGAAGACUGAGGGUUCGAGUCCCGUACGGAACG the figure was at most 0.5.
As for GUUCCGUUGGCGUAAAGGUAACGCGUCACCCUCCUAAGGAGAAGACUGGGGGUUCGAGUCCCGUACGGAACG, the yeast fitness was at most 0.5.
In the case of GUUCCGUUGGCGUAAAGGUAACGCGUCUCCCUCCUAAGGAGAAGACAGCGGGUUCGAGUCCCGUACGGAACG it was 0.825; in that of GUUCCGUUGGCGUAACGGUACCGCGUCUCCCUCCUAAGGAAAAGACUGCGGGUUCGAGUCCCGUACGGAACG, at most 0.5.
With GUUCCGUUGGCGUAACGGUACCGCGUCUCCCUCCUAAGGAGAAGACUGAGGGUUCGGAUCCCGUAUGAAACG the figure was at most 0.5; with GUUCCGUUGGCGUAAAGGUAACGCGUCUCCCUCCUAAGGAGAAGACGCCGGGUUCGAGUCCCGUACGGAACG, 0.536.
As to GUUCCGUUGGCGUAACGGUAACGCGUCUCCCUCCUAAGGUGAAGACUGCGGGUUCGAGUCCCGUACAGAACG, the yeast fitness was determined as 0.536.
With GUUCCGUUGGCGUAAAGGUAACGCGUCCCCCUGCUUAGGAGAAGACUGCGGGUUCGAGUCCCGUACGGAACG, the yeast fitness is at most 0.5.
As for GUUCCGUUGGCGUAAAGGUAACGCGUCGCCCUCCUAAGGAGAAGACUGCGGGUUCGAGUCCCGUACAGAACG, the yeast fitness turned out to be 0.752.
With GUUCCGUUGGCGUAAAGGUAACGCGUCUCCCUCCUAAGGAGAAGACUGCGGGUUCGAGUCCCGCACGGAACG the figure was 0.929; with GUUCCGUUGGCGUAACGGUAUCGCGUCUCCCUCCUAAGGAGAUGACUGCGGGUUCGAGUCACGUACGGAACG, at most 0.5; with GUUCCGUUGGCGUAACGGUGACGCGUCUCCCCCCUAAGGAGAAGACUGCGGGUUCGAGUCCCGUACGGAACG, 0.684.
In the case of GUUCCGUUGGCGUAACGGUAACGCGUCUCCCUCCUAAGGUGAAGACUGCUGGUUCGAGUCCCGUACGGAACG it was at most 0.5; in that of GUUCCGUUGGCGUAACGGUAACGCGUCUCCCUCCUAAGGCGAAGACUGCGGGUUCGAGUCCCGUACGGAACG, 0.923.
GUUCCGUUGGCGUAACGGUAACGCGUCUCCCUCCUAAGGUGAAGACUGCGGGUUCGAGUCCCGUACGGAACG: the yeast fitness amounted to 0.789.
In the case of GUUCCGUUGGCGUAAAGGUAACGCGUCACCCUCCUAAGGAGAAGUCUGAGGGUUCGAGUCCCGUAUGGAACG it was at most 0.5; in that of GUUCCGUUGGCGUAACGGUCACGCGUUUCCCUCCUAAGGAGAAGACUGCGGGUUCGAGUCCCGUACGGAACG, 0.662.
In the case of GUUCCGUUGGCGUAACGGUAACGCGUCUCCCUCCUACGGAGAAGACUGCGGGUUGGAGUCCCGUACGGUACG it was at most 0.5; in that of GUUCCGUUGGCGUAACGGUAACGCGUCUCCCUCCUAAGGAGAAGACUGCGGGUUCGAGUCCCGUACGGAACG, 1.01; in that of GUUCCGUUGGCGUAACGGUAACGCGUCUCCCUCCUACGGAGGAGACUGCGGGUUCCAGUCCCGUACGGAACG, at most 0.5.
Regarding GUUCCGUUGGCGUAAAGGUAACGCGUCCCCCUCCUAACAAGAAGACUGCGGGUUCGAGUCCCGUACGGAGCG, the yeast fitness was at most 0.5.
Consider GUUCCGUUGGCGUAAAGGUAACGCGUCCCCCUCCUAAGGAGAAGACUGCGGGUUCGAGUCCCGUACGGCACG, for which the yeast fitness worked out at 0.758.
With GUUCCGUUGGCGUAAAGGUAACGCGUCUCCCUCCCAAGGAGAAGACUGCGGGUUCGAGUCGCGUGCGGAACG the figure was at most 0.5; with GUUCCGUUGGCGUAAAGGUAACGCGUCUCCCCCCUAUGGAGAAGACUGGGGGUUCGAGUCCCGUACGGAACG, 0.516.
On to GUUCCGUUGGCGUAACGGUGACGCGUCUCCCUCCUAAGGAGAAGACUGCGGGUUCGAGUCCCGUACGGAACG, for which the yeast fitness was determined as 0.976.
In the case of GUUCCGUUGGCGUAACGGUCACGCGUCUCCCUCCUAAGGAGAAGACUGCGGGUUCGAGUCCCGUACGGAACG it was 0.995.
In the case of GUUCCGUUGGCGUAACGGUUACGCGUCUCCCUCCUAAGGAGAAGACUGCGGGUUCGAGUCCCGUACGGAACG it was 0.889; in that of GUUCCGUUGGCGUAAAGGUAACGCGUCGCCCUCCUAAGGAGAAGACUGCGGGUUCGAGUCCCGUAUGGAACG, at most 0.5; in that of GUUCCGUUGGCGUAAAGGUAACGCGUCUCCCACCUAAGGCGAAGACUGCGGGUUCGAGUCCCCAAGGGAACG, at most 0.5.
As to GUUCCGUUGGCGUAACGGUGACGCGUCUCCCUCCUAAGGAGAAGACUGCGGAUUCGAGUCCCGUACGGAACG, the yeast fitness is at most 0.5.
In the case of GUUCCGUUGGCGUAAAGGUAACGCGUCUCCCUCCUAAGGAGAAGACCGCGGGUUCGAGUCCCGUAUGGAACG it was 0.893.
In the case of GUUCCGUUGGCGUAAAGGUAACGCGUCUCCCGCCUAAGGAGAAGACUGCGGGUUCGAGUCCCGUACGGAACG it was 0.684; in that of GUUCCGUUGGCGUAAAGGUAACGCGUCACCCUCCUAAGGAGAAGAGUGAGGGUUCGAGUCCCGUACGGUACG, at most 0.5; in that of GUUCCGUUGGCGUAAAGGUAACGCGUCUCCCUCCUAAGGAGAAGACUGCGGGUUCGAGACCUGUACGGAACG, at most 0.5.
Consider GUUCCGUUGGCGUAAAGGUAACGCGUCUCCCUCCUAAGGAGAAGACCGCGGGUUCGAGUCCCAUACGGAACG, for which the yeast fitness came to 0.869.
With GUUCCGUUGGCGUAACGGUAUCGCGUCUACCUCCAAAGGAGAUGACUGCGGGUUCGAGUCCUGUACGCAACG the figure was at most 0.5.
